Results reported in ChEMBL document CHEMBL3352550, “Discovery and optimization of 4,5-diarylisoxazoles as potent dual inhibitors of pyruvate dehydrogenase kinase and heat shock protein 90” (J Med Chem, 2014).
Activity calls are given as the source filed them. The calls are words filed in the database; no cut-off is given here.

Legend:
Heat shock protein HSP90 [1] = target: T1, Heat shock protein HSP90 (Homo sapiens, UniProt P07900+P08238); test: Inhibition of HSP90 in human NCI-H1299 cells assessed as increase in HSP70 protein levels at 10 uM incubated for 12 hrs by immunoblotting method; type: cell-based
Procedure, shortened: (§1)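 NCI-H1299 cells were treated for 12 h and lysed in RIPA buffer with protease inhibitors. Equal protein was loaded per lane, run on a gel and transferred to nitrocellulose. Membranes were blocked in TBST with 3% BSA for 1 h at room temperature, then probed with primary antibody for 2 h and secondary antibody for 1 h, both at room temperature. Bands were detected by ECL.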

Heat shock protein HSP90 [2] = target: T1, Heat shock protein HSP90; test: Inhibition of HSP90 in human NCI-H1299 cells assessed as reduction in HER2 protein levels at 10 uM incubated for 12 hrs by immunoblotting method; type: cell-based; procedure, shortened: as §1
Heat shock protein HSP90 [3] = target: T1, Heat shock protein HSP90; test: Inhibition of HSP90 in human NCI-H1299 cells assessed as reduction in AKT protein levels at 10 uM incubated for 12 hrs by immunoblotting method; type: cell-based; procedure, shortened: as §1
Heat shock protein HSP90 [4] = target: T1, Heat shock protein HSP90; test: Inhibition of HSP90 in human NCI-H1299 cells assessed as reduction in c-MET protein levels at 10 uM incubated for 12 hrs by immunoblotting method; type: cell-based; procedure, shortened: as §1
[5] = target: T2, [Pyruvate dehydrogenase (acetyl-transferring)] kinase isozyme 1, mitochondrial (Homo sapiens, UniProt Q15118); test: Inhibition of recombinant PDHK1 (unknown origin) expressed in Escherichia coli incubated for 1 hr by ELISA
[6] = Efflux ratio in human Caco2 cells; conditions: Caco-2
[7] = target: T2, [Pyruvate dehydrogenase (acetyl-transferring)] kinase isozyme 1, mitochondrial; test: Inhibition of recombinant PDHK1 (unknown origin) expressed in Escherichia coli at 10 uM incubated for 1 hr by ELISA
Procedure, shortened: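 Recombinant His6-SUMO-PDHK1 was expressed in E. coli and purified on nickel resin. It was used at 0.25 µg/well on immobilized PDHA1 substrate (0.5 µg/well) with 10 µM ATP in 50 mM HEPES, 10 mM MgCl2 and 1 mM EGTA. Compounds were screened at 10 µM and percent inhibition was recorded. Detection used anti-p-PDHA1(S293) for 1 h and HRP secondary antibody for 1 h, then o-phenylenediamine, read at OD490.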

Heat shock protein HSP90 [8] = target: T1, Heat shock protein HSP90; test: Inhibition of geldanamycin-BODIPY binding to full-length HSP90 (unknown origin) by fluorescence polarization based competition assay; type: protein assay
Procedure, shortened: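 Fluorescence polarization competition using full-length HSP90 and geldanamycin-BODIPY as probe.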

[9] = Apparent permeability from apical to basolateral side in human Caco2 cells; conditions: Caco-2
[10] = Apparent permeability from basolateral to apical side in human Caco2 cells; conditions: Caco-2
NCI-H1299 [11] = test: Reduction in oxygen consumption rate in human NCI-H1299 cells incubated for 12 hrs; type: functional, cell-based
Procedure, shortened: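 Cells pre-treated with varying concentrations of compound for 12 h, then oxygen consumption rate and extracellular acidification rate measured on an XF96 extracellular flux analyzer; ECAR/OCR ratio calculated from these readings.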

NCI-H1299 [12] = test: Increase in oxygen consumption rate/extracellular acidification rate ratio in human NCI-H1299 cells at incubated for 12 hrs; type: functional, cell-based
NCI-H1299 [13] = test: Increase in oxygen consumption rate in human NCI-H1299 cells at 10 mM incubated for 12 hrs; type: functional, cell-based
Procedure, shortened: (§2)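 NCI-H1299 cells were pre-treated with compound for 12 h, then oxygen consumption rate and extracellular acidification rate were read on an XF96 extracellular flux analyzer.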

NCI-H1299 [14] = test: Reduction in extracellular acidification rate in human NCI-H1299 cells at 10 mM incubated for 12 hrs; type: functional, cell-based; procedure, shortened: as §2
[15] = target: T2, [Pyruvate dehydrogenase (acetyl-transferring)] kinase isozyme 1, mitochondrial; conditions: NCI-H1299, 10 mM
[16] = target: T2, [Pyruvate dehydrogenase (acetyl-transferring)] kinase isozyme 1, mitochondrial; test: Inhibition of PDHK1 (unknown origin)
[17] = target: [Pyruvate dehydrogenase (acetyl-transferring)] kinase isozyme 3, mitochondrial (Homo sapiens, UniProt Q15120); test: Inhibition of PDHK3 (unknown origin)
Procedure, shortened: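 PDHK3 was expressed in E. coli as a His6-SUMO fusion and purified on nickel resin. The substrate was His6-SUMO-PDHA1, immobilized at 0.5 µg/well, with enzyme at 0.25 µg/well and 10 µM ATP in 50 mM HEPES, 10 mM MgCl2 and 1 mM EGTA. Phosphorylation was detected with anti-p-PDHA1(S293) for 1 h, then HRP secondary antibody for 1 h. Colour was developed with o-phenylenediamine and read at OD490. IC50 came from a four-parameter fit.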

T2 sequence (Q15118 whole entry): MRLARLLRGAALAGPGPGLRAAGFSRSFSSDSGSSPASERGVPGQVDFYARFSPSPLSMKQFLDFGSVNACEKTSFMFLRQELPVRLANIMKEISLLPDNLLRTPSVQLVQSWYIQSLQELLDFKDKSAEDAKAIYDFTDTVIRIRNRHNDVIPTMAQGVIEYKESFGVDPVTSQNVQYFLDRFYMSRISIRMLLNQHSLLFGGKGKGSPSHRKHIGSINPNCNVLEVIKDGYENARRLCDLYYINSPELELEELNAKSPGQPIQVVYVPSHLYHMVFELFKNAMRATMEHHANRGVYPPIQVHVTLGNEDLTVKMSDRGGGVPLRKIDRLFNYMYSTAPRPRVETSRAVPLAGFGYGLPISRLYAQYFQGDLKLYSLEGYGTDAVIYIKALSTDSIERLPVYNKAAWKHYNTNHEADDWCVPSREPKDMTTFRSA
Chain of [Pyruvate dehydrogenase (acetyl-transferring)] kinase isozyme 3, mitochondrial (Q15120 whole entry, the tested form may be a part): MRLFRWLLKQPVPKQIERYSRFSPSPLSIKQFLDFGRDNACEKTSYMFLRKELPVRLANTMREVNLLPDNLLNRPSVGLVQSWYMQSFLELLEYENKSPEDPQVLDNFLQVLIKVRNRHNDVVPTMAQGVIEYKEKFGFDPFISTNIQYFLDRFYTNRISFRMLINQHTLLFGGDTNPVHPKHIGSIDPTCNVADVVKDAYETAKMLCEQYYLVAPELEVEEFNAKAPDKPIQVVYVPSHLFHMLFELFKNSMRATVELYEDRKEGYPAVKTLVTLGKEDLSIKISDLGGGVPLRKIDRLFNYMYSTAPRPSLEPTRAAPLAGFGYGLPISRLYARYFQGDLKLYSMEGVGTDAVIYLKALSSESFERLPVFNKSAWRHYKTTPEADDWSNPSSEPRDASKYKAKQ

| Compound | IC50 [5] | inhibition [7] | IC50 (Heat shock protein HSP90 [8]) | other results |
| --- | --- | --- | --- | --- |
| COc1ccc(-c2c(/C=C/C(=O)N3CCN(c4ncccn4)CC3)noc2-c2cc(Cl)c(O)cc2O)cc1 | 1070 nM | > 50% | 208 nM | inhibition (Heat shock protein HSP90 [1]): Active; inhibition (Heat shock protein HSP90 [2]): Active; inhibition (Heat shock protein HSP90 [3]): Active; inhibition (Heat shock protein HSP90 [4]): Active; efflux ratio [6]: 0.74; Papp A→B [9]: 6.9 ×10⁻⁶ cm/s; Papp B→A [10]: 5.09 ×10⁻⁶ cm/s |
| COc1ccc(-c2c(/C=C/C(=O)N3CCN(c4cccc(C(F)(F)F)c4)CC3)noc2-c2cc(Cl)c(O)cc2O)cc1 | 2370 nM | > 50% | 2255 nM | – |
| COc1ccc(-c2c(C(=O)Nc3ccc(N(C)C)cc3)noc2-c2cc(Cl)c(O)cc2O)cc1 | 380 nM | > 50% | 91 nM | – |
| COc1ccc(-c2c(/C=C/C(=O)N3CCN(c4cccc(OC)c4)CC3)noc2-c2cc(Cl)c(O)cc2O)cc1 | 491 nM | > 50% | 718 nM | – |
| COc1ccc(-c2c(C(=O)NC3CCN(Cc4ccc(Cl)cc4Cl)CC3)noc2-c2cc(Cl)c(O)cc2O)cc1 | 160 nM | > 50% | 127 nM | – |
| O=C(/C=C/c1noc(-c2cc(Cl)c(O)cc2O)c1-c1ccc(O)cc1)N1CCN(c2ccccn2)CC1 | 878 nM | > 50% | 357 nM | – |
| COc1ccc(CN2CCC(NC(=O)c3noc(-c4cc(Cl)c(O)cc4O)c3-c3ccc(OC)cc3)CC2)cc1 | 17 nM | > 50% | 16 nM | inhibition (Heat shock protein HSP90 [1]): Active; inhibition (Heat shock protein HSP90 [2]): Active; inhibition (Heat shock protein HSP90 [3]): Active; inhibition (Heat shock protein HSP90 [4]): Active; efflux ratio [6]: 9.04; Papp A→B [9]: 0.962 ×10⁻⁶ cm/s; Papp B→A [10]: 8.7 ×10⁻⁶ cm/s |
| COc1ccc(-c2c(/C=C/C(=O)N3CCN(c4ccc(Cl)c(Cl)c4)CC3)noc2-c2cc(Cl)c(O)cc2O)cc1 | 4310 nM | > 50% | 4232 nM | – |
| COc1cccc(N2CCN(C(=O)/C=C/c3noc(-c4cc(Cl)c(O)cc4O)c3-c3ccc(O)cc3)CC2)c1 | 776 nM | > 50% | 666 nM | inhibition (Heat shock protein HSP90 [1]): Active; inhibition (Heat shock protein HSP90 [2]): Active; inhibition (Heat shock protein HSP90 [3]): Active; inhibition (Heat shock protein HSP90 [4]): Active; efflux ratio [6]: 2.29; Papp A→B [9]: 6.54 ×10⁻⁶ cm/s; Papp B→A [10]: 15 ×10⁻⁶ cm/s |
| CC(C)NCCCn1c(Sc2cc3c(cc2I)OCO3)nc2c(N)ncnc21 | – | – | – | inhibition (NCI-H1299 [11]): Active |
| COc1ccc(-c2c(C(=O)NC3CCN(CC(C)C)CC3)noc2-c2cc(Cl)c(O)cc2O)cc1 | 68 nM | > 50% | 23 nM | – |
| CCNC(=O)N1CCC(NC(=O)c2noc(-c3cc(Cl)c(O)cc3O)c2-c2ccc(OC)cc2)CC1 | 150 nM | > 50% | 20 nM | – |
| CC(C)c1cc(-c2n[nH]c(=O)n2-c2ccc3c(ccn3C)c2)c(O)cc1O | – | – | – | Activity (NCI-H1299 [12]): inactive |
| COc1ccc(-c2c(C(=O)NC3CCN(S(C)(=O)=O)CC3)noc2-c2cc(Cl)c(O)cc2O)cc1 | 130 nM | > 50% | 45 nM | – |
| O=C(O)C(Cl)Cl | – | – | – | inhibition (NCI-H1299 [13]): Active; inhibition (NCI-H1299 [14]): Active; inhibition [15]: Active |
| COc1ccc(-c2c(C(=O)NC3CCN(Cc4ccccc4)CC3)noc2-c2cc(Cl)c(O)cc2O)cc1 | 25 nM | > 50% | 36 nM | inhibition (Heat shock protein HSP90 [1]): Active; inhibition (Heat shock protein HSP90 [2]): Active; inhibition (Heat shock protein HSP90 [3]): Active; inhibition (Heat shock protein HSP90 [4]): Active |
| COc1ccc(-c2c(C(=O)N3CCC(Cc4ccccc4)CC3)noc2-c2cc(Cl)c(O)cc2O)cc1 | > 10000 nM | < 50% | > 10000 nM | – |

| Compound | IC50 [5] | inhibition [7] | IC50 (Heat shock protein HSP90 [8]) | other results |
| --- | --- | --- | --- | --- |
| COc1ccc(-c2c(/C=C/C(=O)N3CCN(c4ccccc4OC)CC3)noc2-c2cc(Cl)c(O)cc2O)cc1 | 845 nM | > 50% | 596 nM | – |
| COc1ccc(-c2c(C(=O)Nc3ccncc3)noc2-c2cc(Cl)c(O)cc2O)cc1 | 580 nM | > 50% | 154 nM | – |
| COc1ccc(-c2c(C(=O)NC3CCN(Cc4ccncc4)CC3)noc2-c2cc(Cl)c(O)cc2O)cc1 | 59 nM | > 50% | 15 nM | – |
| COc1ccc(-c2c(/C=C/C(=O)N3CCN(c4ccccc4)CC3)noc2-c2cc(Cl)c(O)cc2O)cc1 | 1920 nM | > 50% | 677 nM | – |
| O=C(/C=C/c1noc(-c2cc(Cl)c(O)cc2O)c1-c1ccc(O)cc1)N1CCN(c2ccc(Cl)c(Cl)c2)CC1 | 1420 nM | > 50% | 3939 nM | – |
| COc1ccc(-c2c(C(=O)NC3CCN(CC4CC4)CC3)noc2-c2cc(Cl)c(O)cc2O)cc1 | 28 nM | > 50% | 39 nM | inhibition (Heat shock protein HSP90 [1]): Active; inhibition (Heat shock protein HSP90 [2]): Active; inhibition (Heat shock protein HSP90 [3]): Active; inhibition (Heat shock protein HSP90 [4]): Active |
| C[C@@H]1C[C@H]2O[C@@H]2/C=C\C=C\C(=O)Cc2c(Cl)c(O)cc(O)c2C(=O)O1 [RADICICOL] | – | – | – | IC50 [16]: 400000 nM; IC50 [17]: 230000 nM |
| CO[C@H]1/C=C\C=C(/C)C(=O)NC2=CC(=O)C(NCCN(C)C)=C(C[C@@H](C)C[C@H](OC)[C@H](O)[C@@H](C)/C=C(\C)[C@@H]1OC(N)=O)C2=O | – | – | – | inhibition (NCI-H1299 [11]): Active |
| COc1c(C)cnc(Cn2cnc3c(Cl)nc(N)nc32)c1C | – | – | – | inhibition (NCI-H1299 [11]): Active |
| COc1ccc(-c2c(C(=O)NCc3ccc(Cl)cc3Cl)noc2-c2cc(Cl)c(O)cc2O)cc1 | 610 nM | > 50% | 1600 nM | – |
| COc1ccc(-c2c(C(=O)NC3CCN(C(C)=O)CC3)noc2-c2cc(Cl)c(O)cc2O)cc1 | 210 nM | > 50% | 25 nM | – |
| COc1ccc(-c2c(/C=C/C(=O)N3CCN(c4ccccn4)CC3)noc2-c2cc(Cl)c(O)cc2O)cc1 | 1050 nM | > 50% | 215 nM | – |
| O=C(/C=C/c1noc(-c2cc(Cl)c(O)cc2O)c1-c1ccc(O)cc1)N1CCN(c2cccc(C(F)(F)F)c2)CC1 | 2950 nM | > 50% | 1859 nM | – |
| O=C(/C=C/c1noc(-c2cc(Cl)c(O)cc2O)c1-c1ccc(O)cc1)N1CCN(c2ncccn2)CC1 | 521 nM | > 50% | 338 nM | – |
| COc1ccc(-c2c(/C=C/C(=O)N3CCN(c4ccc(OC)cc4)CC3)noc2-c2cc(Cl)c(O)cc2O)cc1 | 557 nM | > 50% | 700 nM | – |
| CC1(C)CC(=O)c2c(C(F)(F)F)nn(-c3ccc(C(N)=O)c(N[C@H]4CC[C@H](O)CC4)c3)c2C1 | – | – | – | Activity (NCI-H1299 [12]): inactive |
| COc1ccc(N2CCN(C(=O)/C=C/c3noc(-c4cc(Cl)c(O)cc4O)c3-c3ccc(O)cc3)CC2)cc1 | 952 nM | > 50% | 576 nM | – |
